Experiments:
[1] = Inhibition of human Avi-tagged MUS81 (246 to 551 residues)/2x8His-tagged EME1 (246 to 570 residues) extracted from Escherichia coli BL21 Gold (DE3) using branched DNA as substrate preincubated for 15 mins followed by substrate addition and measured after 90 mins by FRET assay
Outline: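 IC50 is reported as the geometric mean ± SEM of at least three independent determinations.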

[2] = Binding affinity to human Avi-tagged MUS81 (246 to 551 residues)/2x8His-tagged EME1 (246 to 570 residues) extracted from Escherichia coli BL21 Gold (DE3) by SPR analysis
Outline: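 Fragments flagged as hits in a DSF screen were taken into SPR against MUS81-EME1 to confirm binding and obtain Kd. Kd is reported as the geometric mean with geometric standard deviation of at least three determinations.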

[3] = target: GABA-A receptor; anion channel; experiment: Inhibition of GABA (unknown origin); format: toxicity, Homo sapiens
[4] = target: Voltage-gated inwardly rectifying potassium channel KCNH2 (Homo sapiens, UniProt Q12809); experiment: Inhibition of hERG; format: toxicity
[5] = target: Glutamate [NMDA] receptor; experiment: Inhibition of NMDA (unknown origin); format: toxicity, Homo sapiens
[6] = Metabolic stability in rat hepatocytes assessed as intrinsic clearance measured per million cells; format: ADME, cell-based, Hepatocyte; conditions: read-out: CLH
[7] = Lipophilicity, logD of the compound in octanol/water at pH 7.4 by shake flask method; format: physicochemical
[8] = Kinetic aqueous solubility of the compound at pH 7.4; format: physicochemical; conditions: buffer
[9] = target: CaV-L (Voltage-gated L-type calcium channel) (Homo sapiens, UniProt O60840+Q01668+Q13698+Q13936); experiment: Inhibition of CaV-L (unknown origin); format: toxicity
[10] = Metabolic stability in human liver microsomes assessed as intrinsic clearance; format: ADME, Microsome
Insulin receptor = Insulin receptor (Homo sapiens, UniProt P06213); experiment: Inhibition of INSR (unknown origin); format: toxicity
[11] = target: T1, Prostaglandin G/H synthase 2 (Homo sapiens, UniProt P35354); experiment: Inhibition of COX2 (unknown origin); format: toxicity
T1 sequence (P35354 whole entry): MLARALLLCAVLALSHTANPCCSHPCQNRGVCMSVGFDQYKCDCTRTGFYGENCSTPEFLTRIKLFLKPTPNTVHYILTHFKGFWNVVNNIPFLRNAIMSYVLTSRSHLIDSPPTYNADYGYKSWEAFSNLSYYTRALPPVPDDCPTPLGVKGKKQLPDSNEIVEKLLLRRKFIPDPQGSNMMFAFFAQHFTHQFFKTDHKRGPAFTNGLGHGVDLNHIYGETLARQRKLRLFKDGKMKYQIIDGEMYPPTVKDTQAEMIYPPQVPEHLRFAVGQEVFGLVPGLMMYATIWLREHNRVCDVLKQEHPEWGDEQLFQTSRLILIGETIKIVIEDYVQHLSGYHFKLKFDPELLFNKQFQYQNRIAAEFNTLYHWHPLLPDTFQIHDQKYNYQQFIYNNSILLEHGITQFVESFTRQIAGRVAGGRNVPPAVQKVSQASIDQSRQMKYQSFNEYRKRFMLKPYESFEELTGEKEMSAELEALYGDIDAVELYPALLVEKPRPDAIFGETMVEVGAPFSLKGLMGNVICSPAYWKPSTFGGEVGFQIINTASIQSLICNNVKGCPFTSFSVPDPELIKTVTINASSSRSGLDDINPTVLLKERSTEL

PDE = experiment: Inhibition of PDE (unknown origin); format: toxicity, Homo sapiens
[12] = Efflux ratio of apparent permeability in human Caco-2 cells; format: ADME, cell-based

Sequence of Insulin receptor (P06213 28-758 limits assumed): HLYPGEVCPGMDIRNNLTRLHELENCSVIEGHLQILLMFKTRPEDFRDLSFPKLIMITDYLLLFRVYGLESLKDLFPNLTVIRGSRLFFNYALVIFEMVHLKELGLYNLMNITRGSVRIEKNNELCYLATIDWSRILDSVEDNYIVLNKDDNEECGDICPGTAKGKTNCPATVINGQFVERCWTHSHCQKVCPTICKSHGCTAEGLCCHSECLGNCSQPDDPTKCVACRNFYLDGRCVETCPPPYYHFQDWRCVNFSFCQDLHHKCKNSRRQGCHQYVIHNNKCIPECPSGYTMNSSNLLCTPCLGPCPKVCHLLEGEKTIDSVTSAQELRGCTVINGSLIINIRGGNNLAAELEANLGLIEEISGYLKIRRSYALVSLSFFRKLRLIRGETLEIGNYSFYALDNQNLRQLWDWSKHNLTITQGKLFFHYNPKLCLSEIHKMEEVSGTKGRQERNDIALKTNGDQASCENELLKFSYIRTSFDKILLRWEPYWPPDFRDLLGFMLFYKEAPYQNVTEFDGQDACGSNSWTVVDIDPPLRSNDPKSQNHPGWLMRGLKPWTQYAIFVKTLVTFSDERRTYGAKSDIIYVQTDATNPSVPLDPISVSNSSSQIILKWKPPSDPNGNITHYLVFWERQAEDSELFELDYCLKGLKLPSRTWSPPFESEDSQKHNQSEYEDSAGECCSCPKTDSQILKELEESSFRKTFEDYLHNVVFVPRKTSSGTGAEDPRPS
Sequence of Insulin receptor (P06213 763-1382 limits assumed): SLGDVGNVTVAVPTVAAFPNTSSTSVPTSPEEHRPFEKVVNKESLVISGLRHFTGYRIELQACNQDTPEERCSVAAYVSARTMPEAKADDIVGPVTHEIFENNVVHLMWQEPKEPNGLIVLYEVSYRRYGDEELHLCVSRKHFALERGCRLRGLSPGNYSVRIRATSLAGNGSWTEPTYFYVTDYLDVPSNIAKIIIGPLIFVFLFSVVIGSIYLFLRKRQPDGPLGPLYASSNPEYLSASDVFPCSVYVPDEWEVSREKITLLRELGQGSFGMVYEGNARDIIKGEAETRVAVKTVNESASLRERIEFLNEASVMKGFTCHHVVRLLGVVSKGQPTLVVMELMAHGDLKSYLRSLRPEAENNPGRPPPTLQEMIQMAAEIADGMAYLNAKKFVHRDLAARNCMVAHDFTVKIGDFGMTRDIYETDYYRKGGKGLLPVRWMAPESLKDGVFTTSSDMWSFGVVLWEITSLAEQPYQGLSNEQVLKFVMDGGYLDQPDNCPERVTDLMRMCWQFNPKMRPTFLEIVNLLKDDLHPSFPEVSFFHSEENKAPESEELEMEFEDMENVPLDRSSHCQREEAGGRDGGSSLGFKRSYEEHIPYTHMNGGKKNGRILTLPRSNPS
Sequence of Voltage-gated inwardly rectifying potassium channel KCNH2 (Q12809 whole entry): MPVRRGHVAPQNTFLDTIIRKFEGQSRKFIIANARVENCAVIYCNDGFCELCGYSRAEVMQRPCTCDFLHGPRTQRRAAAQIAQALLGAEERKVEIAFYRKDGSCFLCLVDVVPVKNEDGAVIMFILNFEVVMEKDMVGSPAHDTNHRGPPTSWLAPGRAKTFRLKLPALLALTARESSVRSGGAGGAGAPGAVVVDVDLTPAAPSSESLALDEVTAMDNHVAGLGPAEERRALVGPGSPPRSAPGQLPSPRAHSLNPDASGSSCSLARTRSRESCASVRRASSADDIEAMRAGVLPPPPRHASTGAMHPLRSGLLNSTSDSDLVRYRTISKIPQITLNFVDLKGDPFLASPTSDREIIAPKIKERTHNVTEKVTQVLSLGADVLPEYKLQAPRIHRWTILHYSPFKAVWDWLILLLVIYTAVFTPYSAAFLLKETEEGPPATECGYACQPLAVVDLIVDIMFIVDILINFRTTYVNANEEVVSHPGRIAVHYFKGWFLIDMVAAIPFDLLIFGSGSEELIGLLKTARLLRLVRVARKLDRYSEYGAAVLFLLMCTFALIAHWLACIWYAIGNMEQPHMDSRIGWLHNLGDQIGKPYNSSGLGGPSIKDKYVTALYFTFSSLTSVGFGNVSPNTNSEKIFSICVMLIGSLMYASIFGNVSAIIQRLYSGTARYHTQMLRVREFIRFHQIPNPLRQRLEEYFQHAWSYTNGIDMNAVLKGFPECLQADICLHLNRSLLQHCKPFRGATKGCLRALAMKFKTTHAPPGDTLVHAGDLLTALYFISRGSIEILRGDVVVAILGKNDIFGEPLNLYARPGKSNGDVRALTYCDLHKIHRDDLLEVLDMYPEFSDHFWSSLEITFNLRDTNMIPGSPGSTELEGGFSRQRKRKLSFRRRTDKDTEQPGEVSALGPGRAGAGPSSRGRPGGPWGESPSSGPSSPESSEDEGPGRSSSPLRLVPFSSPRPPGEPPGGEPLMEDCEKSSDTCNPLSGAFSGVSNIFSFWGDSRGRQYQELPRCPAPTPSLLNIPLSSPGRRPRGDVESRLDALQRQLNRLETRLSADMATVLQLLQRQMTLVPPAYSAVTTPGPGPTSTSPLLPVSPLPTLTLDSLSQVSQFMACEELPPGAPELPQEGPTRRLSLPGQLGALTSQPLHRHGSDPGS

| SMILES | IC50 [1] | Kd [2] | also measured |
| --- | --- | --- | --- |
| O=C(O)c1nc(-c2ccc3ccccc3c2)[nH]c(=O)c1O | 1500 nM | 1300 nM | – |
| O=C(O)c1nc(-c2ccccc2Cl)[nH]c(=O)c1O | 3800 nM | 4000 nM | – |
| O=C(O)c1[nH]c(-c2ccc(-c3ccccc3)cc2)cc(=O)c1O | 1100 nM | 430 nM | – |
| Cc1nc(C(=O)O)c(O)c(=O)[nH]1 | > 100000 nM | 44000 nM | – |
| O=C(O)c1nc(-c2ccc(Cl)cc2)nc(O)c1O | 2100 nM | 1100 nM | – |
| COC(=O)c1nc(-c2ccccc2)[nH]c(=O)c1O | > 100000 nM | 56000 nM | – |
| CNC(=O)c1nc(-c2ccccc2)[nH]c(=O)c1O | > 100000 nM | 74000 nM | – |
| N#Cc1cc(-c2ccc(C(=O)N3CCNCC3)cc2)ccc1-n1cc(O)c(=O)c(C(=O)O)c1 | 270 nM | 1100 nM | IC50 [3]: > 100000 nM; IC50 [4]: > 40000 nM; IC50 [5]: > 100000 nM; hepatocyte CLint [6]: 10 µL/min/1e6 cells; logD [7]: < 0; Kinetic_solubility [8]: > 200 µM; IC50 [9]: > 100000 nM; CLH [10]: 7 µL/min/mg; IC50 (Insulin receptor): > 100000 nM; IC50 [11]: > 100000 nM; IC50 (PDE): > 100000 nM; Ratio [12]: 1.1 |
| O=C(O)c1nc(C2CCCCC2)nc(O)c1O | 2800 nM | 2200 nM | – |
| O=C(O)c1cn(-c2ccc(-c3ccccc3)cc2)cc(O)c1=O | 660 nM | 790 nM | – |
| N#CCc1ccc(-c2ccccc2-c2nc(C(=O)O)c(O)c(=O)[nH]2)cc1 | 2800 nM | 540 nM | – |
| O=C(O)c1nc(-c2ccc(-c3ccccc3)cc2)[nH]c(=O)c1O | 2400 nM | 720 nM | – |
| O=C(O)c1cn(-c2ccc(N3CCNCC3)cc2)cc(O)c1=O | 470 nM | 2000 nM | – |
| O=C(O)c1nc(-c2cccc(Cl)c2)nc(O)c1O | 5600 nM | 4800 nM | – |
| CN(C)C(=O)c1nc(-c2ccccc2)[nH]c(=O)c1O | > 100000 nM | > 100000 nM | – |
| O=C(O)c1nc(-c2ccccc2)nc(O)c1O | 3900 nM | 2300 nM | – |
| N#Cc1cc(N2CCNCC2)ccc1-n1cc(O)c(=O)c(C(=O)O)c1 | 470 nM | 1200 nM | – |
| O=C(O)c1cc(-c2ccc(-c3ccccc3)cc2)[nH]c(=O)c1O | 4100 nM | 1400 nM | – |
| O=C(O)c1nc(-c2ccc(Br)cc2)nc(O)c1O | 2000 nM | 1000 nM | – |
| NC(=O)c1nc(-c2ccccc2)[nH]c(=O)c1O | > 100000 nM | > 100000 nM | – |
| O=C(O)c1nc(-c2ccccc2-c2ccccc2)[nH]c(=O)c1O | 4500 nM | 4300 nM | – |
| O=C(O)c1nc(-c2ccc(N3CCNCC3)cc2)[nH]c(=O)c1O | 1200 nM | 2100 nM | – |
| O=C(O)c1nc(-c2cccc(-c3ccccc3)c2)[nH]c(=O)c1O | 2000 nM | 1800 nM | – |
| O=C(O)c1cn(-c2ccc(-c3ccc(C(=O)N4CCNCC4)cc3)cc2)cc(O)c1=O | 320 nM | 670 nM | IC50 [3]: > 100000 nM; IC50 [4]: > 40000 nM; IC50 [5]: > 100000 nM; hepatocyte CLint [6]: 11 µL/min/1e6 cells; logD [7]: < 0; Kinetic_solubility [8]: > 200 µM; IC50 [9]: > 100000 nM; CLH [10]: < 3 µL/min/mg; IC50 (Insulin receptor): > 100000 nM; IC50 [11]: > 100000 nM; IC50 (PDE): > 100000 nM; Ratio [12]: 1.5 |
